# In ChEMBL document CHEMBL1157817, “2-aminoimidazole amino acids as inhibitors of the binuclear manganese metalloenzyme human arginase I” (J Med Chem, 2010):
# The source made the active and inactive calls. The rule behind the calls is not given here.
# Experiments:
# [1] = target: T1, Arginase-1 (Homo sapiens, UniProt P05089); experiment: Inhibition of human recombinant full length arginase 1 expressed in Escherichia coli BL21(DE3) by fixed point assay
# T1 sequence (P05089 whole entry): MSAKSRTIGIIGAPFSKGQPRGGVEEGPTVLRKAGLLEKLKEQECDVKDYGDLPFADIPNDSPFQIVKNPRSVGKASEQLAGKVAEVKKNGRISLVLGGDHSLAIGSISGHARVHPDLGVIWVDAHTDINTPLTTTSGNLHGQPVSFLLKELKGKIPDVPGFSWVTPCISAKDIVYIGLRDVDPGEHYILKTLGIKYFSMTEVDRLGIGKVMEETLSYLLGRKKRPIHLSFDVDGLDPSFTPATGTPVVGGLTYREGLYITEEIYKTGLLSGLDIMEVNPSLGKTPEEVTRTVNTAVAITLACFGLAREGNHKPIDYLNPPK
# [2] = tested on: Mus musculus; experiment: Antiinflammatory activity in ovalbumin-sensitized and challenged BALB/c mouse model assessed as attenuation of methacholine-induced increase in central airways responsiveness at 85 ug/g administered via nebulization 24 hrs after ovalbumin challenge measured after 15 mins; type: functional, organism-based
# Summary of the method: (§1)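 Mice OVA-sensitized, then nebulized 6% OVA in PBS (or PBS alone) 25 min/day on days 14–20. Day 21, 24 h after last challenge: ketamine 50 mg/kg plus xylazine 10 mg/kg, intubated, ventilator-based resistance measured. Baseline resistance re-measured 15 min after drug. Then nebulized methacholine (0–100 mg/mL in PBS) dose-response via ventilator circuit. Maximum R and RN read; means ± SE, n = 12/group.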
# [3] = target: T1, Arginase-1; experiment: Inhibition of human recombinant full length arginase 1 expressed in Escherichia coli BL21(DE3) by surface plasmon resonance assay
# [4] = target: Nitric oxide synthase 1 (Rattus norvegicus, UniProt P29476); experiment: Inhibition rat recombinant nNOS
# [5] = tested on: Mus musculus; experiment: Antiinflammatory activity in ovalbumin-sensitized and challenged BALB/c mouse model assessed as attenuation of methacholine-induced maximum total lung resistance at 85 ug/g administered via nebulization 24 hrs after ovalbumin challenge measured after 15 mins; type: functional, organism-based; summary of the method: as §1
# [6] = target: T2, Nitric oxide synthase, inducible (Mus musculus, UniProt P29477); experiment: Inhibition of mouse recombinant iNOS
# T2 sequence (P29477 whole entry): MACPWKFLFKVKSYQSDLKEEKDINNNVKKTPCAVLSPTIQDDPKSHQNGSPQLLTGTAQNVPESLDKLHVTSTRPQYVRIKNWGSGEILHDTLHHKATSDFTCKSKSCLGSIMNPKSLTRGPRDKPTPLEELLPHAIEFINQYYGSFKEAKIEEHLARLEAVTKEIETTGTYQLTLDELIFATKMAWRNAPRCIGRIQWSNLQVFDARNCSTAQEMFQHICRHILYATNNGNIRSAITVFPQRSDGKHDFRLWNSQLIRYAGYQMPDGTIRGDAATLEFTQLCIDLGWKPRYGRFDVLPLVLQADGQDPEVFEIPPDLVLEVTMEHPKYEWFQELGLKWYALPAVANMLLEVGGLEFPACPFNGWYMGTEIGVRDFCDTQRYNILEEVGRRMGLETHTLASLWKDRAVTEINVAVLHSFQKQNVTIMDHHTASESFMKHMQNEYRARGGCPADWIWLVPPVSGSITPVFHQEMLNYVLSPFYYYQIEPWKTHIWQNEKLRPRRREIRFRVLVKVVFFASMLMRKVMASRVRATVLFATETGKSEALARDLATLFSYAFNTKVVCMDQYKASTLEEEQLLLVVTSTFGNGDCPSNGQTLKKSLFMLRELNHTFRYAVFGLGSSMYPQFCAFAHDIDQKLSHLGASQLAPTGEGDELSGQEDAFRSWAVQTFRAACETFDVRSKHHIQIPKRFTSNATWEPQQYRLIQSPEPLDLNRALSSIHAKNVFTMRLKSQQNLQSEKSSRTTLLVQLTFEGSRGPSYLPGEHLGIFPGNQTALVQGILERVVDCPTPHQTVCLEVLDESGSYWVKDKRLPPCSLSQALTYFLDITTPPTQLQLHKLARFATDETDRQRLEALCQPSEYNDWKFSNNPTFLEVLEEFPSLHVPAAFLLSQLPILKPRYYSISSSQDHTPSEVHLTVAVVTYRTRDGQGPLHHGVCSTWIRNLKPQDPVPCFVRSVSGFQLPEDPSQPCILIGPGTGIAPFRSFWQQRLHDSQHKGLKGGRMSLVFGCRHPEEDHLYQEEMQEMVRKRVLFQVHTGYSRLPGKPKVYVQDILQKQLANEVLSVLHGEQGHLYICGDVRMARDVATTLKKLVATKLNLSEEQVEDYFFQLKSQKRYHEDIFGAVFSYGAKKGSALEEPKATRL
# Nitric oxide synthase 1, sequence (P29476 whole entry): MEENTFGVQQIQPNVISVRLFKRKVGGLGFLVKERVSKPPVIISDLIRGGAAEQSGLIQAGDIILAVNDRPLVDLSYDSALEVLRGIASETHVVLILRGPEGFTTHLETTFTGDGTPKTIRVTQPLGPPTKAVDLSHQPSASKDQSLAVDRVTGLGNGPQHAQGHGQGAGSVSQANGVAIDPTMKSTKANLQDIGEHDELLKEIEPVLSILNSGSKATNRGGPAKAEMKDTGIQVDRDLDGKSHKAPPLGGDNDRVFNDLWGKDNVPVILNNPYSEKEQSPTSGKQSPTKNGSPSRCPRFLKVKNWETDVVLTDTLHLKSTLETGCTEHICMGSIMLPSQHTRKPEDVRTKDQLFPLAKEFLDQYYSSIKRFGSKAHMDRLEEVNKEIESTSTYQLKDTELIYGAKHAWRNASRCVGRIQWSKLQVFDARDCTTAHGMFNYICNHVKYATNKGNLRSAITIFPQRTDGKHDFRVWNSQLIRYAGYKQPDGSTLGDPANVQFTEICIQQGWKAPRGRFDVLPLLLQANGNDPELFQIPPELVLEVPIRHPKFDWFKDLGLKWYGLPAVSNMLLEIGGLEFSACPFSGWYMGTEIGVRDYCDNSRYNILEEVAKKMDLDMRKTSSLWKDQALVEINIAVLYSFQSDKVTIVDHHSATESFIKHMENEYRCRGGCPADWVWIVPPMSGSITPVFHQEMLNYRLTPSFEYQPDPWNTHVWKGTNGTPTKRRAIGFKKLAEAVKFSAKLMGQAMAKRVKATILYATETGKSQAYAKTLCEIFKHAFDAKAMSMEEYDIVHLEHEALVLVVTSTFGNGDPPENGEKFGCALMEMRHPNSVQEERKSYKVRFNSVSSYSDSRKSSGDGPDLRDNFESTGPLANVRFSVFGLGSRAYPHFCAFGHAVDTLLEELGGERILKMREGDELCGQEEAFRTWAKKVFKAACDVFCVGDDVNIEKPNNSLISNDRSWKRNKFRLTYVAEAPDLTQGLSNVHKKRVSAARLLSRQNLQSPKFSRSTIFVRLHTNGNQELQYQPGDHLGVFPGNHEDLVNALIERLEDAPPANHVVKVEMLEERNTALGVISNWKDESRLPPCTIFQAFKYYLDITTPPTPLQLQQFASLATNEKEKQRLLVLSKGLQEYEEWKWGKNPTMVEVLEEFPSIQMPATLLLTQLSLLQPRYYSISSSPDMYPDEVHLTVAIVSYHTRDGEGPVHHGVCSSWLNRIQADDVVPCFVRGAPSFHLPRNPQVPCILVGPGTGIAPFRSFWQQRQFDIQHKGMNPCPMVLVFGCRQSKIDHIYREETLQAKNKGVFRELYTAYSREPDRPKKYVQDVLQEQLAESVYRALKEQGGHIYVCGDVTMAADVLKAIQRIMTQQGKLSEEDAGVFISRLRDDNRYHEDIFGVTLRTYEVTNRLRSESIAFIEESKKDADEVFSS
SMILES,Ki [1],inhibition [2],Kd [3],IC50 [4],inhibition [5],IC50 [6]
N[C@@H](CCCNc1ncc[nH]1)C(=O)O,500 µM,,,,,
Nc1ncc[nH]1,3600 µM,,,,,
Nc1nccn1CCC[C@H](N)C(=O)O,4 µM,Active,2 µM,135 µM,Active,480 µM
